This passage reports Activity results from ChEMBL document CHEMBL2086362, “Synthesis and characterization of novel 2-amino-3-benzoylthiophene derivatives as biased allosteric agonists and modulators of the adenosine A(1) receptor” (J Med Chem, 2012).

Each structure is given as a SMILES string. Activity calls are given as the source filed them. The rule behind the calls is not given here.

Holding throughout (assay type): functional, cell-based
The target in test [1] is T1, Adenosine receptor A1 (Homo sapiens) (UniProt P30542).
T1 sequence (whole entry): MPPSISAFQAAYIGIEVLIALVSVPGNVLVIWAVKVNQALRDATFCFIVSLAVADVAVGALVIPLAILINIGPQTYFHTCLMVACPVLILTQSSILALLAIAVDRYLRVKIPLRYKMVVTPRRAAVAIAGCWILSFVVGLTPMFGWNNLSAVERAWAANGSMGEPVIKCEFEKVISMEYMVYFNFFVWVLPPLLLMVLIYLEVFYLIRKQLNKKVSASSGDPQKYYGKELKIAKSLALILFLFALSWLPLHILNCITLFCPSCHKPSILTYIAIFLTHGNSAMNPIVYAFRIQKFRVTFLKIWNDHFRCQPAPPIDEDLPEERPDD
Nature of the test: Agonist activity at human A1 receptor expressed in CHO cells assessed as enhancement of R-PIA mediated ERK1/2 phosphorylation at 10 uM after 5 mins by Alpha-Screen assay. A digest of the protocol: (§1)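 Flp-In CHO cells stably expressing human A1R, 30000/well, serum-starved overnight, then 1 U/mL ADA for 30 min. Test compound (3 or 10 μM) added 5 min before an EC50 concentration of R-PIA (determined same day), then a further 5 min at 37 °C. pERK1/2 read by SureFire AlphaScreen. Mean of two to three experiments in triplicate.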

Test [2] has as its target T1, Adenosine receptor A1 (Homo sapiens). Nature of the test: Agonist activity at human A1 receptor expressed in CHO cells assessed as enhancement of R-PIA mediated ERK1/2 phosphorylation at 3 uM after 5 mins by Alpha-Screen assay. The essentials: as §1
(In general: Alpha assays give light when donor and acceptor beads are brought close together.)

Test [3] shares this target. Nature of the test: Positive allosteric modulation at human A1 receptor expressed in CHO cells assessed as enhancement of R-PIA-mediated inhibition of forskolin-stimulated cAMP accumulation after 30 mins by Alpha-Screen assay. A digest of the protocol: (§2)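 Serum-starved CHO-FlpIn hA1R cells were preincubated 30 min in phenol red-free DMEM with 0.1% BSA, 1 U/mL ADA and 500 μM IBMX. They were then treated with 10 μM forskolin plus R-PIA and/or modulator for 30 min at 37 °C, and cAMP was read by AlphaScreen. Data were normalized to 10 μM forskolin and fitted to an operational model of allosterism. Three experiments in duplicate.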

For test [4] the target is unchanged. Kind of test: Agonist activity at human A1 receptor expressed in CHO cells assessed as stimulation of ERK1/2 phosphorylation at 3 to 10 uM after 5 mins by Alpha-Screen assay. The essentials:
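Flp-In CHO cells stably expressing human A1R, serum-starved overnight and pretreated with 1 U/mL ADA for 30 min. Compound (3 and 10 μM) applied alone, 5 min at 37 °C. Intrinsic agonism measured as ERK1/2 phosphorylation by SureFire AlphaScreen, with 3% FBS as positive control. Two to three experiments in triplicate.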

For test [5] the target is unchanged. Kind of test: Positive allosteric modulation at human A1 receptor expressed in CHO cells assessed as inhibition of forskolin-stimulated cAMP accumulation after 30 mins by Alpha-Screen assay. The essentials:
as §2
On the technique in general: cAMP levels reflect the balance of adenylyl cyclase and phosphodiesterase activity.

In the case of `Nc1scc(-c2cc(C(F)(F)F)cc(C(F)(F)F)c2)c1C(=O)c1cccc(C(F)(F)F)c1`, the values for the Activity in test [1] and in test [2] were 84% and 90%, respectively.

Take `Cc1ccc(C(=O)c2c(N)sc(C)c2-c2cc(C(F)(F)F)cc(C(F)(F)F)c2)cc1`: the Activity in test [1] was determined as 80%; in test [2], 92%.

Consider `Nc1scc(-c2cccc(C(F)(F)F)c2)c1C(=O)c1cccc(C(F)(F)F)c1`, for which the Activity in test [1] was found to be 94%; in test [2] it was 93%.

As to `Cc1sc(N)c(C(=O)c2cccc(C(F)(F)F)c2)c1-c1cccc(C(F)(F)F)c1`, the Activity in test [1] is 86%; in test [2], 90%.

As for `Cc1sc(N)c(C(=O)c2ccc(Cl)c(Cl)c2)c1-c1cccc(C(F)(F)F)c1`, the Activity in test [1] amounted to 75%; in test [2], 73%.

For `Cc1sc(N)c(C(=O)c2ccc(Cl)cc2)c1-c1cccc(C(F)(F)F)c1`, the Activity in test [1] and in test [2] was 94% throughout. Also, the outcome in test [3] and in test [4] was Active.

Take `Nc1scc(-c2cc(C(F)(F)F)cc(C(F)(F)F)c2)c1C(=O)c1ccc(Cl)c(Cl)c1`: the Activity in test [1] and in test [2] was 90% each time.

In the case of `Cc1sc(N)c(C(=O)c2cccc(C(F)(F)F)c2)c1-c1cc(C(F)(F)F)cc(C(F)(F)F)c1`, the Activity in test [1] and in test [2] was 84% each time.

For `Nc1scc(-c2cccc(C(F)(F)F)c2)c1C(=O)c1ccc(Cl)c(Cl)c1`, the Activity in test [1] and in test [2] was 88% each time.

As for `Cc1ccc(C(=O)c2c(-c3cccc(C(F)(F)F)c3)csc2N)cc1`, the Activity in test [1] was found to be 83%; in test [2], 85%.

Regarding `Cc1sc(N)c(C(=O)c2ccc(Cl)cc2)c1-c1cc(C(F)(F)F)cc(C(F)(F)F)c1`, the results for the Activity in test [1] and in test [2] were 88% and 84%, respectively.

As for `Cc1sc(N)c(C(=O)c2ccccc2)c1-c1cccc(C(F)(F)F)c1`, the Activity in test [1] was 73%; in test [2], 77%. Besides, the outcome in test [5], in test [3] and in test [4] was Active.

As for `Cc1ccc(C(=O)c2c(N)sc(C)c2-c2cccc(C(F)(F)F)c2)cc1`, the Activity in test [1] was determined as 90%; in test [2], 86%.

Take `Cc1sc(N)c(C(=O)c2ccccc2)c1-c1cc(C(F)(F)F)cc(C(F)(F)F)c1`: the Activity in test [1] came out at 95%; in test [2], 83%.

With `Cc1ccc(C(=O)c2c(-c3cc(C(F)(F)F)cc(C(F)(F)F)c3)csc2N)cc1`, the Activity in test [1] turned out to be 87%; in test [2], 86%.

For the molecule `Cc1sc(N)c(C(=O)c2ccc(Cl)c(Cl)c2)c1-c1cc(C(F)(F)F)cc(C(F)(F)F)c1`, the Activity in test [1] came to 84%; in test [2], 78%.
